# In ChEMBL document CHEMBL1126152, “Fluoronaphthyridines as antibacterial agents. 4. Synthesis and structure-activity relationships of 5-substituted-6-fluoro-7-(cycloalkylamino)-1,4-dihydro-4-oxo-1,8- naphthyridine-3-carboxylic acids” (J Med Chem, 1992):
# Values joined by “and” are separate entries in the source; they are usually repeats but may differ in a detail not shown here. Equal values may be shown once.
# Legend:
# [1] = % dose recovered in mouse urine; conditions: % recovery
# Bacteroides fragilis = test: In vitro for antibacterial activity against […].; type: functional
# How it was run: (§1)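 MIC by serial 2-fold broth dilution in nutrient broth with an inoculum of 10^6 CFU/mL. Compound range was 0.0005–250 μg/mL. Plates were incubated 18 h at 37 °C. MIC was taken as the lowest concentration preventing visible growth.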
# Enterococcus faecalis = test: In vitro for antibacterial activity against Enterococcus faecalis; type: functional; how it was run: as §1
# Escherichia coli [2] = test: In vitro for antibacterial activity against Escherichia coli; type: functional; how it was run: as §1
# Enterobacter cloacae = test: In vitro for antibacterial activity against Enterobacter cloacae; type: functional
# Klebsiella pneumoniae = test: In vitro for antibacterial activity against Klebsiella pneumoniae; type: functional; how it was run: as §1
# Morganella morganii = test: In vitro for antibacterial activity against Morganella morganii; type: functional; how it was run: as §1
# Pseudomonas aeruginosa [3] = test: Compound was tested for […] against Pseudomonas aeruginosa A 9843 after oral administration of drug in mice, value in the parenthesis indicates 95% confidence limits; type: functional; conditions: read-out: PD50
# How it was run: (§2)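 Mouse protection test against systemic infection. Compound was dissolved in sterile water and given orally to female OF1-strain Swiss mice weighing 18–25 g, with five mice per group.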
# Pseudomonas aeruginosa [4] = test: In vitro for antibacterial activity against Pseudomonas aeruginosa; type: functional; how it was run: as §1
# Proteus mirabilis = test: In vitro for antibacterial activity against Proteus mirabilis; type: functional; how it was run: as §1
# Staphylococcus [5] = test: Compound was tested for […] against Staphylococcus aureus A 15090 after oral administration of drug in value in the parenthesis indicates 95% confidence limits; type: functional; conditions: read-out: PD50; how it was run: as §2
# Serratia marcescens = test: In vitro for antibacterial activity against Serratia marcescens; type: functional; how it was run: as §1
# Streptococcus pneumoniae [6] = test: Antibacterial activity against Streptococcus pneumoniae; type: functional
# Staphylococcus aureus [7] = test: Antibacterial activity against Staphylococcus aureus; type: functional
# Mus musculus [8] = organism: Mus musculus; conditions: in vivo
# in vivo [9] = conditions: mouse, plasma
# in vivo [10] = conditions: mouse, plasma, T1/2
# Escherichia coli [11] = test: Compound was tested for […] against Escherichia coli A 15119 after oral administration of drug in mice; type: functional; conditions: read-out: PD50; how it was run: as §2
# Pseudomonas aeruginosa [12] = test: animal or person; type: functional; conditions: in Mus musculus, po, read-out: PD50
# Staphylococcus [13] = test: Compound was tested for […] against Staphylococcus aureus A 15090 after oral administration of drug in mice; type: functional; conditions: read-out: PD50; how it was run: as §2
# Streptococcus pneumoniae [14] = test: animal or person; type: functional; conditions: in Mus musculus, po, read-out: PD50
# Mus musculus [15] = organism: Mus musculus; conditions: in vivo; remark: listed apart in the source
# [16] = Max plasma concentration was measured by 40 mg/kg dose of peroral administration.; type: ADME, organism-based; set-up: dose 40 mg/kg, route oral; conditions: po
# How it was run: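 Mice were dosed orally at 40 mg/kg, and compound levels were measured in blood. Values came from duplicate or triplicate experiments and are stated as accurate to ±50%.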
# [17] = (§3) Solubility was measured at PH - 7.2 buffer
# [18] = Partition coefficient (logD); conditions: octanol/water
# Staphylococcus aureus [19] = test: animal or person; type: functional; conditions: in Mus musculus, po, read-out: PD50
# Escherichia coli [20] = test: Compound was tested for […] against Escherichia coli A 15119 after oral administration of drug in mice, value in the parenthesis indicates 95% confidence limits; type: functional; conditions: read-out: PD50; how it was run: as §2
# [21] = Lethal dose was determined in OF1-strain female Swiss mice after intra venous administration of the drug; conditions: mouse, in vivo, iv
# [22] = Lethal dose was determined in OF1-strain female Swiss mice after oral administration of the drug; conditions: mouse, in vivo
# Streptococcus pneumoniae [23] = test: Compound was tested for efficacy on systemic infection against Streptococcus pneumoniae A 9585 after oral administration of drug in mice, value in the parenthesis indicates 95% confidence limits
# Pseudomonas aeruginosa [24] = test: Compound was tested for […] against Pseudomonas aeruginosa A 9843 after oral administration of drug in mice,; type: functional; conditions: read-out: PD50; how it was run: as §2
# [25] = as §3; type: physicochemical
# How it was run: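 Excess solid was shaken overnight at 22 °C in pH 7.2 buffer for injection, then filtered. The diluted filtrate was assayed by HPLC with UV detection.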
SMILES,dose excreted [1] [%],MIC (Bacteroides fragilis) [µg/mL],MIC (Enterococcus faecalis) [µg/mL],MIC (Escherichia coli [2]) [µg/mL],MIC (Enterobacter cloacae) [µg/mL],MIC (Klebsiella pneumoniae) [µg/mL],MIC (Morganella morganii) [µg/mL],MIC (Pseudomonas aeruginosa [4]) [µg/mL],MIC (Proteus mirabilis) [µg/mL],MIC (Serratia marcescens) [µg/mL],MIC (Streptococcus pneumoniae [6]) [µg/mL],MIC (Staphylococcus aureus [7]) [µg/mL],Cmax (in vivo [9]) [ng/mL],half-life (in vivo [10]) [h],ED50 (Escherichia coli [11]) [mg/kg],ED50 (Pseudomonas aeruginosa [12]) [mg/kg],ED50 (Streptococcus pneumoniae [14]) [mg/kg],solubility [17] [µg/mL],logD [18],ED50 (Staphylococcus aureus [19]) [mg/kg],other results
Cc1c(F)c(N2CC3CC2CN3)nc2c1c(=O)c(C(=O)O)cn2C(C)(C)C (stereo not given),12,32,0.5,0.03,0.13,0.06,0.13,2,0.25,0.13,0.25,0.02,22000,3.1,,,,,,,ED50 (Pseudomonas aeruginosa [3]): 4.1 mg/kg; ED50 (Staphylococcus [5]): 12.5 mg/kg; AUC (Mus musculus [8]): 74000 ng·h/mL
Cc1c(F)c(N2CCNCC2)nc2c1c(=O)c(C(=O)O)cn2C1CC1,12,32,1,0.008,0.03,0.02,0.06,0.5,0.13,0.13,1,0.03,,,1.2,5.6,> 50,,,,ED50 (Staphylococcus [13]): 9.6 mg/kg; T1/2 (Mus musculus [15]): 2.73 h and 1.23 h
Cc1c(F)c(N2CC[C@H](N)C2)nc2c1c(=O)c(C(=O)O)cn2C(C)(C)C,7,4,0.13,0.004,0.03,0.03,0.06,1,0.06,0.13,0.25,0.004,7000,2.83,,25,> 25,570,1.14,,Cmax [16]: 7000 ng/mL; ED50 (Staphylococcus [13]): 4.1 mg/kg
Cc1c(F)c(N2CC3CC2CN3)nc2c1c(=O)c(C(=O)O)cn2-c1ccc(F)cc1F (stereo not given),11,4,0.13,0.008,0.03,0.06,0.13,0.5,0.06,0.13,0.06,0.008,20000,2.38,,1.6,,50,0.59,0.7,T1/2 (Mus musculus [15]): 2.08 h
CC(C)(C)n1cc(C(=O)O)c(=O)c2cc(F)c(N3CC4CC3CN4)nc21 (stereo not given),34,4,0.5,0.008,0.02,0.02,0.06,0.25,0.06,0.06,0.13,0.003,10000,1.6,,,,80,,1.6,ED50 (Escherichia coli [20]): 1.8 mg/kg; LD50 [21]: 303 mg/kg; LD50 [22]: 5000 mg/kg; ED50 (Pseudomonas aeruginosa [3]): 4.7 mg/kg; T1/2 (Mus musculus [15]): 1.58 h; PD50 (Streptococcus pneumoniae [23]): 29.7 mg/kg
CN[C@H]1CCN(c2nc3c(c(C)c2F)c(=O)c(C(=O)O)cn3-c2ccc(F)cc2F)C1,,2,0.25,0.016,0.03,0.016,0.06,1,0.13,0.25,0.06,0.008,,,2.7,1.8,4.1,10,1.38,1.8,LD50 [21]: 94 mg/kg; LD50 [22]: 2500 mg/kg; AUC (Mus musculus [8]): 32000 ng·h/mL
Cc1c(F)c(N2CC[C@H](N)C2)nc2c1c(=O)c(C(=O)O)cn2C1CC1,,0.25,0.13,0.002,0.002,0.004,0.016,0.25,0.008,0.004,0.13,0.004,,,1.8,,19,70,0.78,5.5,LD50 [21]: 56 mg/kg; LD50 [22]: 2500 mg/kg; ED50 (Pseudomonas aeruginosa [24]): 2.8 mg/kg
CCn1cc(C(=O)O)c(=O)c2c(C)c(F)c(N3CC[C@H](N)C3)nc21,,,2,0.002,0.008,0.016,0.03,1,0.13,0.13,0.5,0.016,,,,,,,,,solubility [25]: 30 µg/mL
